The test system of experiment [1] is A549. The experiment can be described thus: Antiproliferative activity against human A549 cells assessed as inhibition of cell growth after 72 hrs by MTT assay. It is filed as functional, cell-based. Particulars: A549, 72 h. The gist of the method: (§1)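 Cell lines from the Chinese Academy of Sciences cell collection, grown in 96-well plates with a range of compound concentrations for 72 h. Viability read by MTT, with AZD9291 as positive control. IC50 values are averages of three determinations per the methods section; table footnotes state an average of two separate determinations.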

In experiment [2] the test system is HeLa. In words: Antiproliferative activity against human HeLa cells assessed as inhibition of cell growth after 72 hrs by MTT assay. It is filed as functional, cell-based. The procedure, abridged:
as §1

In experiment [3] the target is T1, Epidermal growth factor receptor (Homo sapiens, UniProt P00533). The experiment can be described thus: Inhibition of wildtype EGFR (unknown origin) using biotin as substrate in presence of ATP by mobility shift assay based ELISA.
T1 sequence (P00533 whole entry): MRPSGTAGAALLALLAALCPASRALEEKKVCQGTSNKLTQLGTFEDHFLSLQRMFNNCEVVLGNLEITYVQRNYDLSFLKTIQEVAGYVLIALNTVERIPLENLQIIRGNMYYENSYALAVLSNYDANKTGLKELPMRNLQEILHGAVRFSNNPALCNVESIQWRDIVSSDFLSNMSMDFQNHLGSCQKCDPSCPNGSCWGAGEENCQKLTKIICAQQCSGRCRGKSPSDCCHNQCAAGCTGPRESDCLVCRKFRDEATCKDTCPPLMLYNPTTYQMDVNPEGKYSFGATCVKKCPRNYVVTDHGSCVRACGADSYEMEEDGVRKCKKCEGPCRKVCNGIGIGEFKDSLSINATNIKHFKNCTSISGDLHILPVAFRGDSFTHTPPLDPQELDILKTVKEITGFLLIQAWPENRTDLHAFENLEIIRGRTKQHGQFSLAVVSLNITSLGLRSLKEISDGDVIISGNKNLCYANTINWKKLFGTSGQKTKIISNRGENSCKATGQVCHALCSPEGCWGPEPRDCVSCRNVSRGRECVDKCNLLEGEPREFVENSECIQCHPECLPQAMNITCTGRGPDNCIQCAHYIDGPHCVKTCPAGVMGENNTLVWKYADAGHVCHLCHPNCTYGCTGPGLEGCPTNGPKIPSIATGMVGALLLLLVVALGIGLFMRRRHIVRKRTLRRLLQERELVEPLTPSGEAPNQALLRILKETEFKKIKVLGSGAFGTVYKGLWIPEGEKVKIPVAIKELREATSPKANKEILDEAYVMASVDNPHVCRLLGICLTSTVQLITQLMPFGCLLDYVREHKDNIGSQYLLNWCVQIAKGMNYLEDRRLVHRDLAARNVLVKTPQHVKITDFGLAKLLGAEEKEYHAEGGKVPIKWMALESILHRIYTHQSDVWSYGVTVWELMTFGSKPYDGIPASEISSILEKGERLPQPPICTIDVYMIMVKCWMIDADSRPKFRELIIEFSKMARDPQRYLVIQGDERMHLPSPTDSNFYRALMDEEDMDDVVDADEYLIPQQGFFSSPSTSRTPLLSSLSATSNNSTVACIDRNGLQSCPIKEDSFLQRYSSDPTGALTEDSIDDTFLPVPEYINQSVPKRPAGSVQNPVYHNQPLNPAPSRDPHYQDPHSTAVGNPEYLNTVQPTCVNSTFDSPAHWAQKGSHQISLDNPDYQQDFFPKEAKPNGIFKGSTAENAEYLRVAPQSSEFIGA
Experiment [4] concerns the target Epidermal growth factor receptor (Homo sapiens, UniProt P00533, L858R/T790M). In words: Inhibition of EGFR T790M/L858R double mutant (unknown origin) using biotin as substrate in presence of ATP by mobility shift assay based ELISA.
Experiment [5] is filed under the species Homo sapiens. In words: Selectivity ratio of IC50 for wildtype EGFR (unknown origin) to IC50 for EGFR T790M/L858R double mutant (unknown origin) by mobility shift assay based ELISA.
Experiment [6] relates to NCI-H1975. The experiment can be described thus: Antiproliferative activity human NCI-H1975 cells harboring EGFR T790M/L858R double mutant assessed as inhibition of cell growth at 10 uM after 72 hrs by MTT assay relative to control. It is filed as functional. Particulars: NCI-H1975, 72 h. The gist of the method: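 H1975 cells exposed to compound at a single 10 uM concentration. Growth inhibition rate read by MTT after 72 h in 96-well plates, with AZD9291 as positive control. Values are an average of two separate determinations.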

Experiment [7] relates to NCI-H1975. In words: Antiproliferative activity against human NCI-H1975 cells harboring EGFR T790M/L858R double mutant assessed as inhibition of cell growth after 72 hrs by MTT assay. Conditions: NCI-H1975, 72 h. The class given is functional, cell-based. The gist of the method:
as §1

The test system of experiment [8] is A549. The experiment can be described thus: Induction of apoptosis in human A549 cells assessed as viable cells at 0.057 uM after 24 hrs by AnnexinV-FITC/propidium iodide staining based FACSCalibur flow cytometry analysis (reference value: 94.42 %). The class given is functional. Particulars: A549, 24 h, read-out: Activity.
Experiment [9] deals with A549. In words: Induction of apoptosis in human A549 cells assessed as early apoptotic cells at 0.057 uM after 24 hrs by AnnexinV-FITC/propidium iodide staining based FACSCalibur flow cytometry analysis (reference value: 3.51 %). It is filed as functional.
Experiment [10] relates to A549. The experiment can be described thus: Induction of apoptosis in human A549 cells assessed as late apoptotic cells at 0.057 uM after 24 hrs by AnnexinV-FITC/propidium iodide staining based FACSCalibur flow cytometry analysis (reference value: 1.74 %). The class given is functional.
In experiment [11] the test system is A549. The experiment can be described thus: Induction of apoptosis in human A549 cells assessed as necrotic cells at 0.057 uM after 24 hrs by AnnexinV-FITC/propidium iodide staining based FACSCalibur flow cytometry analysis (reference value: 0.33 %). The class given is functional.
The test system of experiment [12] is A549. In words: Cell cycle arrest in human A549 cells assessed as accumulation at G0/G1 phase at 0.057 uM after 24 hrs by propidium iodide staining based FACSCalibur flow cytometry analysis (reference value: 74.31 %). It is filed as functional. The procedure, abridged:
(§2)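 A549 cells seeded in 6-well plates for 24 h, then treated for 24 h; vehicle was 0.1% DMSO. Cells were harvested as single-cell suspensions, fixed in 70% ice-cold ethanol for 12 h, and stained with propidium iodide. DNA content was measured by flow cytometry. AZD9291 at 0.462 uM was included as reference.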

The subject of experiment [13] is A549. In words: Cell cycle arrest in human A549 cells assessed as accumulation at S phase at 0.057 uM after 24 hrs by propidium iodide staining based FACSCalibur flow cytometry analysis (reference value: 22.24 %). The class given is functional. The procedure, abridged: as §2
The subject of experiment [14] is A549. The experiment can be described thus: Cell cycle arrest in human A549 cells assessed as accumulation at G2/M phase at 0.057 uM after 24 hrs by propidium iodide staining based FACSCalibur flow cytometry analysis (reference value: 3.45 %). The class given is functional. The gist of the method:
as §2

For experiment [15], the system named is HeLa. In words: Inhibition of EFGR protein expression in human HeLa cells after 24 hrs by Western blot analysis. The class given is functional, cell-based. The procedure, abridged: (§3)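 HeLa cells treated for 24 h with graded compound concentrations, with AZD9291 as positive control. Whole-cell lysates were made in RIPA buffer and protein measured by BCA. Equal protein was run on 10% SDS-PAGE, transferred to PVDF on ice, and probed for EGFR, p-EGFR and GAPDH.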

For experiment [16], the target named is T1, Epidermal growth factor receptor. In words: Inhibition of EFGR phosphorylation in human HeLa cells at 0.1 to 10 uM after 24 hrs by Western blot analysis. It is filed as cell-based. The procedure, abridged:
as §3

In experiment [17] the test system is A549. The experiment can be described thus: Induction of apoptosis in human A549 cells assessed as viable cells at 0.716 uM after 24 hrs by AnnexinV-FITC/propidium iodide staining based FACSCalibur flow cytometry analysis (reference value: 94.42 %). The class given is functional. Particulars: A549, 24 h, read-out: Activity.
In experiment [18] the test system is A549. The experiment can be described thus: Induction of apoptosis in human A549 cells assessed as early apoptotic cells at 0.716 uM after 24 hrs by AnnexinV-FITC/propidium iodide staining based FACSCalibur flow cytometry analysis (reference value: 3.51 %). The class given is functional.
In experiment [19] the test system is A549. The experiment can be described thus: Induction of apoptosis in human A549 cells assessed as late apoptotic cells at 0.716 uM after 24 hrs by AnnexinV-FITC/propidium iodide staining based FACSCalibur flow cytometry analysis (reference value: 1.74 %). The class given is functional.
Experiment [20] concerns A549. The experiment can be described thus: Induction of apoptosis in human A549 cells assessed as necrotic cells at 0.716 uM after 24 hrs by AnnexinV-FITC/propidium iodide staining based FACSCalibur flow cytometry analysis (reference value: 0.33 %). The class given is functional.
The test system of experiment [21] is A549. In words: Cell cycle arrest in human A549 cells assessed as accumulation at G0/G1 phase at 0.716 uM after 24 hrs by propidium iodide staining based FACSCalibur flow cytometry analysis (reference value: 74.31 %). The class given is functional. The procedure, abridged:
as §2

For experiment [22], the system named is A549. The experiment can be described thus: Cell cycle arrest in human A549 cells assessed as accumulation at S phase at 0.716 uM after 24 hrs by propidium iodide staining based FACSCalibur flow cytometry analysis (reference value: 22.24 %). It is filed as functional. The procedure, abridged:
as §2

Experiment [23] relates to A549. In words: Cell cycle arrest in human A549 cells assessed as accumulation at G2/M phase at 0.716 uM after 24 hrs by propidium iodide staining based FACSCalibur flow cytometry analysis (reference value: 3.45 %). It is filed as functional. The gist of the method:
as §2

The structures appear in SMILES notation. The source made the active and inactive calls. The rule behind the calls is not given here.

Chain of Epidermal growth factor receptor (Homo sapiens, UniProt P00533, L858R/T790M) (P00533 25-1210 T790M/L858R limits assumed): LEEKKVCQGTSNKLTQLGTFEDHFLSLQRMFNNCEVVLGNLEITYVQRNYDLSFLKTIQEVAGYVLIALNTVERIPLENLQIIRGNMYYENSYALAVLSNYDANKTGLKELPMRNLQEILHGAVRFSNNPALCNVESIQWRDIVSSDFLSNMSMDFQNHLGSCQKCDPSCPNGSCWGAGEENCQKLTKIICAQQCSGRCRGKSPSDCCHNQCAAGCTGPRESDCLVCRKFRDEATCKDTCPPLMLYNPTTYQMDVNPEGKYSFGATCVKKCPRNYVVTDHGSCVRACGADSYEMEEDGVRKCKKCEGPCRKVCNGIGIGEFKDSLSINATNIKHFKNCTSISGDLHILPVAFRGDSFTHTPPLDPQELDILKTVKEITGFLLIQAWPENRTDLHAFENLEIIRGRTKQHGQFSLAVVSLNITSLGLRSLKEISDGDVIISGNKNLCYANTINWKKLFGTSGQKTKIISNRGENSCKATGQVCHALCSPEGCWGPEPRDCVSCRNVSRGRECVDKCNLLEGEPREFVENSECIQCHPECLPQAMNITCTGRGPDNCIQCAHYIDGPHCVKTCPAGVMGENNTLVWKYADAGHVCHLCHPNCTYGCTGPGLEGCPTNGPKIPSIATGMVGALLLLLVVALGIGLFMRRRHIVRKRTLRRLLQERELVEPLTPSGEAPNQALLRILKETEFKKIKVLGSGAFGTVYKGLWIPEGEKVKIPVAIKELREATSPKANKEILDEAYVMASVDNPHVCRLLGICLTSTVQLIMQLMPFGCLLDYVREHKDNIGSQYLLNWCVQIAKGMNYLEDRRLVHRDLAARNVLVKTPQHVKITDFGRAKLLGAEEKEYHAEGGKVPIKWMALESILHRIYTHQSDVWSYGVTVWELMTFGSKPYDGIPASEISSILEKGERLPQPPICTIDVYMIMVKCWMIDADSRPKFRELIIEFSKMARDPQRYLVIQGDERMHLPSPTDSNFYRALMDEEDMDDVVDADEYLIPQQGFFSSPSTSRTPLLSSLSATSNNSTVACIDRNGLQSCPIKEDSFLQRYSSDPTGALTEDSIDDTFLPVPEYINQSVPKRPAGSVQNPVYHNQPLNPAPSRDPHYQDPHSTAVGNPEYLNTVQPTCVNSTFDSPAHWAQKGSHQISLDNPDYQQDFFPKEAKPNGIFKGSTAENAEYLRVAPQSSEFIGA

For `CCC/C=C\C(=O)Nc1cc(Nc2nc3c(c(-c4cn(C)c5ccccc45)n2)CS(=O)(=O)CC3)c(OC)cc1N(C)CCN(C)C`, the IC50 in experiment [1] was 57 nM; in [2] (read-out: IC50), 104 nM; in experiment [2] (read-out: pIC50 (converted)), 104 nM; in experiment [3], greater than 2000 nM; in experiment [4], 16 nM; in experiment [7], 916 nM. Moreover, in experiment [5], the Ratio IC50 is greater than 125. Also, the inhibition at 10 µM in [6] stood at 99.5%. Moreover, the viability at 0.057 µM in [8] came out at 88.1%. The Activity in [9] came out at 5.87%; in [10], 5.92%; in experiment [11], 0.08%; in experiment [12], 69.17%; in experiment [13], 20.2%; in [14] it was 10.63%. The inhibition result in experiment [15] is “Dose-dependent effect”. Also, the inhibition result in experiment [16] is “inactive”.

On to `C=C(Cl)C(=O)Nc1cc(Nc2nc3c(c(-c4cn(C)c5ccccc45)n2)CSCC3)c(OC)cc1N(C)CCN(C)C`, for which the IC50 in experiment [1] is 716 nM; in experiment [2] (read-out: IC50), 1000 nM; in experiment [2] (read-out: pIC50 (converted)), 1000 nM; in experiment [3] it was 570 nM; in [4], 31 nM; in experiment [7], 4210 nM. Further, in experiment [5], the Ratio IC50 came to 18.4. The inhibition at 10 µM in experiment [6] was found to be 99.6%. In [17], the viability at 0.716 µM was 85.9%. In addition, the Activity in [18] was 7.56%; in experiment [19] it was 5.99%; in [20], 0.6%; in experiment [21] it was 60.51%; in experiment [22], 27.14%; in experiment [23] it was 12.35%.

For the origin of these results see ChEMBL document CHEMBL4312015, “Design, synthesis and 3D-QSAR analysis of novel thiopyranopyrimidine derivatives as potential antitumor agents inhibiting A549 and Hela cancer cells” (Eur J Med Chem, 2020).
